Laboratory results taken from ChEMBL document CHEMBL3804792, “Discovery and analgesic evaluation of 8-chloro-1,4-dihydropyrido[2,3-b]pyrazine-2,3-dione as a novel potent d-amino acid oxidase inhibitor” (Eur J Med Chem, 2016).
The source made the active and inactive calls.

Key:
[1] = target: D-amino-acid oxidase (Homo sapiens, UniProt P14920); assay: Inhibition of human recombinant DAAO using D-alanine as substrate assessed as pyruvate production incubated for 60 mins by microplate reader analysis
[2] = target: D-amino-acid oxidase (Sus scrofa, UniProt P00371); assay: Inhibition of DAAO in porcine kidney homogenate using D-alanine as substrate assessed as pyruvate production incubated for 5 mins by microplate reader analysis
[3] = target: D-amino-acid oxidase (Rattus norvegicus, UniProt O35078); assay: Inhibition of rat spinal DAAO using D-alanine as substrate assessed as pyruvate production incubated for 60 mins by microplate reader analysis
[4] = test system: Rattus norvegicus; assay: Analgesic activity in Wistar rat assessed as inhibition of NMDA-induced pain at 0.1 ug, it administered 30 mins prior to NMDA challenge measured for 10 mins; assay type: functional
Method in brief: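 Male Wistar rats (180-250 g), n = 6 per group, with intrathecal lumbar PE-10 catheters checked by lidocaine paralysis. Dosed 0.1 µg intrathecally 30 min before 5 nmol NMDA given intrathecally. Duration of scratching, biting and licking recorded for 10 min immediately after NMDA. Saline (10 µL) group as control. One-way ANOVA with Student-Newman-Keuls test.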

[5] = test system: Rattus norvegicus; assay: Analgesic activity in Wistar rat assessed as inhibition of formalin-induced paw flinch response in acute phase up to 3 ug, it administered as bolus injection 30 mins prior to formalin challenge measured within 10 mins relative to normal saline control; assay type: functional, organism-based
Method in brief: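 Intrathecally catheterized male Wistar rats (n = 6 per group) got a bolus of saline (10 µL) or compound (0.1–3 µg) 30 min before 50 µL 5% formalin sc into dorsal right hindpaw. Flinches counted in 1-min epochs every 10 min for 90 min; acute phase is the first 10 min. Compared with saline by one-way ANOVA and Student-Newman-Keuls test.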

[6] = species on record: Rattus norvegicus; assay: Analgesic activity in Wistar rat spinal nerve ligation-induced neuropathic pain model assessed as reduction in heat hyperalgesia assessed as increase in ipsilateral paw withdrawal response at 30 ug, it measured after 1 hr; assay type: functional
Method in brief: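 Spinal nerve-ligated male Wistar rats, intrathecally catheterised; only those with ipsilateral withdrawal threshold <8 g were used. After intrathecal dosing, radiant heat was applied to the plantar hind paw and withdrawal latency read, cut-off 20 s. Each paw tested three times at 10-min intervals and averaged. n = 6. Read at 0.5, 1, 2 and 4 h.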

[7] = test system: Mus musculus; assay: Attenuation of morphine analgesic tolerance in Swiss mouse assessed as latency of licking/biting/jumping at 10 ug, it bid coadministered with morphine at 12 hr intervals for 7 days by hot-plate test; assay type: functional, organism-based
Method in brief: (§1)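 Swiss mice (n = 6 per group) received intrathecal saline, morphine, or compound (10 µg) plus morphine twice daily, 12 h apart, for 7 days. On day 8, a single intrathecal saline or compound dose was given 15 min before saline or morphine challenge. Hot plate at 55 ± 0.1 °C with 40 s cut-off; lick/bite/jump latency read before and 0.5, 1, 2 h after injection on days 1, 3, 5, 7, 8. AUC0–2 h analysed by two-way ANOVA with Student-Newman-Keuls test.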

[8] = species on record: Rattus norvegicus; assay: Analgesic activity in Wistar rat spinal nerve ligation-induced neuropathic pain model assessed as reduction in heat hyperalgesia assessed as increase in ipsilateral paw withdrawal response at 30 ug, it measured after 0.5 to 4 hrs; assay type: functional, organism-based
Method in brief: (§2)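 Spinal nerve-ligated male Wistar rats, included only with ipsilateral withdrawal threshold < 8 g and no major impairment, dosed intrathecally. Mechanical thresholds (von Frey monofilaments on a metal grid) and radiant-heat paw withdrawal latency (20 s cut-off, mean of three trials 10 min apart) measured on both paws before and 0.5, 1, 2, 4 h after dosing. Thresholds converted to % MPE; two-way ANOVA.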

[9] = Apparent oral bioavailability in Swiss mouse at 10 mg/kg administered as oral gavage; assay type: ADME, organism-based; conditions: in vivo, read-out: Fapp
[10] = test system: Mus musculus; assay: Reversal of morphine analgesic tolerance in 10 ug, it BID for 7 days morphine pre-treated Swiss mouse assessed as latency of licking/biting/jumping at 10 ug, it administered as single bolus injection 15 mins prior to morphine challenge on day 8 by hot-plate test; assay type: functional, organism-based; method in brief: as §1
[11] = test system: Mus musculus; assay: Analgesic activity in Swiss mouse assessed as inhibition of formalin-induced acute pain at 0.3 to 10 mg/kg, sc administered 30 mins prior to formalin challenge measured within 5 mins relative to normal saline control; assay type: functional, organism-based
Method in brief: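 Male Swiss mice (18e22 g), n = 6 per group; saline (10 mL/kg) or compound sc 30 min before 10 µL 5% formalin in 0.9% saline sc into dorsal right hindpaw. Licking/biting duration manually pooled over 0–5 min (acute phase) and compared with saline group; one-way ANOVA with Student-Newman-Keuls post-hoc test.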

[12] = species on record: Rattus norvegicus; assay: Analgesic activity in Wistar rat spinal nerve ligation-induced neuropathic pain model assessed as reduction in mechanical allodynia assessed as increase in ipsilateral paw withdrawal response at 30 ug, it measured after 1 hr; assay type: functional
Method in brief: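 Spinal nerve-ligated male Wistar rats, intrathecally catheterised; only rats with threshold <8 g and no major impairment were included. After intrathecal dosing, ipsilateral hind-limb withdrawal threshold to monofilaments was measured on a metal grid after ≥30 min acclimation, at 0.5, 1, 2 and 4 h. n = 6. Results converted to %MPE against baseline.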

[13] = test system: Rattus norvegicus; assay: Analgesic activity in Wistar rat assessed as inhibition of NMDA-induced pain at 10 ug, it administered 30 mins prior to NMDA challenge measured for 10 mins; assay type: functional, organism-based
Method in brief: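 Male Wistar rats with lumbar intrathecal PE-10 catheters, placement checked by lidocaine-induced hind-limb paralysis; n = 6 per group. Intrathecal saline, MK-801 or compound 30 min before intrathecal NMDA (5 nmol). Scratching, biting and licking duration recorded for 10 min; means ± S.E.M., one-way ANOVA with Student-Newman-Keuls test versus saline.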

[14] = species on record: Rattus norvegicus; assay: Analgesic activity in Wistar rat spinal nerve ligation-induced neuropathic pain model assessed as reduction in mechanical allodynia assessed as increase in ipsilateral paw withdrawal response at 30 ug, it measured after 0.5 to 4 hrs; assay type: functional, organism-based; method in brief: as §2
[15] = test system: Mus musculus; assay: Analgesic activity in Swiss mouse assessed as inhibition of formalin-induced tonic pain at 10 mg/kg administered as oral gavage 30 mins prior to formalin challenge measured from 20 to 40 mins relative to normal saline control; assay type: functional; set-up: scale not given: the % may be the effect or the level left
Method in brief: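 Fasted male Swiss mice (18-22 g), n = 6. Dosed 10 mg/kg by oral gavage 30 min before 10 µL of 5% formalin in 0.9% saline injected s.c. into the dorsal right hindpaw. Licking/biting duration was scored manually and pooled over 20-40 min as tonic pain. Drug dissolved in normal saline at pH 7.3-7.5. Compared with a saline control group.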

[16] = test system: Rattus norvegicus; assay: Analgesic activity in it dosed Wistar rat assessed as inhibition of formalin-induced paw flinch response in tonic phase administered as bolus injection 30 mins prior to formalin challenge measured from 10 to 90 mins relative to normal saline control; assay type: functional
Method in brief: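 Intrathecally catheterised male Wistar rats, n = 6 per group. A bolus of 0.1-3 µg was given intrathecally 30 min before 50 µL of 5% formalin s.c. into the dorsal right hindpaw. Flinches counted in 1-min epochs at 10-min intervals over 90 min. […] Saline (10 µL) group as control.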

[17] = species on record: Rattus norvegicus; assay: Effect on contralateral paw withdrawal in Wistar rat spinal nerve ligation-induced neuropathic pain model at 30 ug, it measured after 0.5 to 4 hrs; assay type: ADME, organism-based; conditions: in vivo, icv_or_intrathecal; method in brief: as §2
[18] = test system: Mus musculus; assay: Analgesic activity in sc dosed Swiss mouse assessed as inhibition of formalin-induced tonic pain administered 30 mins prior to formalin challenge measured from 20 to 40 mins relative to normal saline control; assay type: functional
Method in brief: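 Male Swiss mice, n = 6 per group. Dosed s.c. at 0.3-30 mg/kg in saline (10 mL/kg) 30 min before 10 µL of 5% formalin s.c. into the dorsal right hindpaw. Licking/biting time was pooled over 20-40 min as tonic pain. Values compared with saline control. Emax and ED50 taken from the dose-response. One-way ANOVA with Student-Newman-Keuls test.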

Chain of D-amino-acid oxidase (Rattus norvegicus, UniProt O35078) (O35078 whole entry): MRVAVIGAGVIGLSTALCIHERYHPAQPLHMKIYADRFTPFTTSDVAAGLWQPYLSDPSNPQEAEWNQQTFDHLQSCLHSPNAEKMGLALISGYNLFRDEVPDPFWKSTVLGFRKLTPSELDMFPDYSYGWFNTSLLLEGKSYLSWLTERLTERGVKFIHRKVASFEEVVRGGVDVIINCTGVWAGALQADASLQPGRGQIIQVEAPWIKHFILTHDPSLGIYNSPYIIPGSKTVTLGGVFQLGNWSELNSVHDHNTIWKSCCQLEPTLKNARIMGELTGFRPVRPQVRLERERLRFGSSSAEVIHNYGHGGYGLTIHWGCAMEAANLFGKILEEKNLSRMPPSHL
Chain of D-amino-acid oxidase (Sus scrofa, UniProt P00371) (P00371 whole entry): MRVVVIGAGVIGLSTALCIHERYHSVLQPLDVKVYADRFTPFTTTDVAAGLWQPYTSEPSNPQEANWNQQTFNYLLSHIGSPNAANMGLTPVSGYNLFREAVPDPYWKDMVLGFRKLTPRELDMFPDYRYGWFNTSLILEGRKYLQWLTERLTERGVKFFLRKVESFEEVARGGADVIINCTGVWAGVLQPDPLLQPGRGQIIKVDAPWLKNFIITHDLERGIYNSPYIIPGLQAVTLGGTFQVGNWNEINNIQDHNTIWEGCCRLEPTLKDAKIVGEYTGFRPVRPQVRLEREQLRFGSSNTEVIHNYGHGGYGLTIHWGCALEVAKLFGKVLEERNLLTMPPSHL
Chain of D-amino-acid oxidase (Homo sapiens, UniProt P14920) (P14920 whole entry): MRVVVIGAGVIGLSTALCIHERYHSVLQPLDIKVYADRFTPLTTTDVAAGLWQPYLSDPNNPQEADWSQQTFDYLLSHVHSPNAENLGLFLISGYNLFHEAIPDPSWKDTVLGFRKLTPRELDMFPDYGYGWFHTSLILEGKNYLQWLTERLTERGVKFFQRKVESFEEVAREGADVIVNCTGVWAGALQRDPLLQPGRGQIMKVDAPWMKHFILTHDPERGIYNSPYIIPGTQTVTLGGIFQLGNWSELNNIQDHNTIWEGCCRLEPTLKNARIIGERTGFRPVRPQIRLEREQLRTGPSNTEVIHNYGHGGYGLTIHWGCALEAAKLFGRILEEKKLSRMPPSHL

Row | Compound | IC50 [2] [µM] | further results
1 | O=c1[nH]c2ncc(Cl)c(Br)c2[nH]c1=O | 0.24 | IC50 [1]: 1.38 µM; IC50 [3]: 7.99 µM
2 | Oc1nc2cc(Br)cnc2nc1O | 12.4 | 
3 | Cc1c(Br)cnc2nc(O)c(O)nc12 | 0.4 | 
4 | O=c1[nH]c2nccc(OCCCc3ccccc3)c2[nH]c1=O | > 300 | 
5 | Cc1c(F)cnc2[nH]c(=O)c(=O)[nH]c12 | 0.15 | IC50 [1]: 0.34 µM; IC50 [3]: 0.15 µM
6 | O=C(O)c1cnc2[nH]c(=O)c(=O)[nH]c2c1 | > 1000 | 
7 | Oc1noc2cc(Cl)ccc12 | 0.21 | IC50 [3]: 0.09 µM
8 | COc1ccc2nc(O)c(O)nc2n1 | > 100 | 
9 | O=c1[nH]c2nccc(Oc3ccccc3)c2[nH]c1=O | > 1000 | 
10 | O=c1[nH]c2nccc(OCCc3ccccc3)c2[nH]c1=O | > 300 | 
11 | Cc1cnc2nc(O)c(O)nc2c1 | 36.7 | 
12 | Oc1nc2ccc(Cl)nc2nc1O | 20.3 | 
13 | O=c1[nH]c2cc(F)cnc2[nH]c1=O | 0.46 | 
14 | CCc1ccnc2[nH]c(=O)c(=O)[nH]c12 | 2.4 | 
15 | COC(=O)c1cnc2[nH]c(=O)c(=O)[nH]c2c1 | > 1000 | 
16 | CC(C)Oc1ccnc2[nH]c(=O)c(=O)[nH]c12 | > 100 | 
17 | CCOc1ccnc2[nH]c(=O)c(=O)[nH]c12 | > 100 | 
18 | C[C@]12N[C@H](Cc3ccccc31)c1ccccc12 [DIZOCILPINE] |  | inhibition (INH) [4]: 80%

Row | Compound | IC50 [2] [µM] | further results
19 | Cc1ccnc2[nH]c(=O)c(=O)[nH]c12 | 0.63 | 
20 | O=c1[nH]c2nccc(OCc3ccccc3)c2[nH]c1=O | > 300 | 
21 | O=c1[nH]c2ccc(OCc3ccccc3)nc2[nH]c1=O | > 300 | 
22 | CCOc1ccc2[nH]c(=O)c(=O)[nH]c2n1 | > 100 | 
23 | O=c1[nH]c2ccc(OCCc3ccccc3)nc2[nH]c1=O | > 300 | 
24 | O=c1[nH]c2nccc(Cl)c2[nH]c1=O | 0.18 | Activity [5]: inactive; MPE [6]: 80.8%; Activity [7]: Active; Activity [8]: Active; bioavailability [9]: 30%; IC50 [1]: 0.21 µM; Activity [10]: Active; Activity [11]: inactive; MPE [12]: 54.4%; Activity [13]: inactive; Activity [14]: Active; Activity [15]: 30%; Activity [16]: Dose-dependent effect; ED50 [16]: 0.25 µg; Emax ([16]; Rattus norvegicus, Wistar): 67.1%; Activity [17]: Non-toxic; Activity [18]: Dose-dependent effect; ED50 [18]: 1.8 mg/kg; Emax [18]: 49%; IC50 [3]: 0.14 µM
25 | Cc1c(Cl)cnc2nc(O)c(O)nc12 | 0.26 | IC50 [1]: 1.13 µM; IC50 [3]: 4.16 µM
26 | Oc1nc2cccnc2nc1O | 5.7 | 
27 | O=c1[nH]c2ncc(Br)c(Cl)c2[nH]c1=O | 0.48 | 
28 | Oc1nc2ccccc2nc1O | 33.6 | 
29 | Cc1ccc2nc(O)c(O)nc2n1 | 17.7 | 
30 | COc1ccnc2[nH]c(=O)c(=O)[nH]c12 | 85.7 | 
31 | O=c1[nH]c2ncc(Cl)c(Cl)c2[nH]c1=O | 0.65 | 
32 | Oc1nc2cc(Cl)cnc2nc1O | 6.7 | 
33 | O=c1[nH]c2ncc(Br)c(Br)c2[nH]c1=O | 0.53 | 
34 | O=c1[nH]c2nccc(C(F)(F)F)c2[nH]c1=O | 0.52 | 
35 | O=c1[nH]c2nccc(Br)c2[nH]c1=O | 0.22 | IC50 [1]: 2.24 µM; IC50 [3]: 2.24 µM
36 | Oc1nc2cc(C(F)(F)F)cnc2nc1O | 22.9 | 
